Reference: ChEMBL document CHEMBL1121733, “Synthesis and evaluation of ureido- and vinylureidopenicillins as inhibitors of intraruminal lactic acid production” (J Med Chem, 1981)
≈ marks a conversion by molar mass, not a printed value.

Experiments:
[1] = Percent inhibition of lactic acid production by the compound at 50 p.p.m.; type: functional; set-up: scale not given: the % may be the effect or the level left
Method in brief: (§1)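 Screen at 50, 5 and 0.5 µg/mL of incubation contents in strained bovine rumen fluid mixed 1:1 with CO2-saturated glucose/trypticase buffer, 5.5 h at 39 °C. Stopped with metaphosphoric acid, l(+)-lactate measured enzymatically. Expressed as lactate production as % of control incubations without compound.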

[2] = tested on: Staphylococcus aureus; assay: (§2) In vitro Minimum inhibitory concentration against Staphylococcus penicillin G resistant); type: functional
Method in brief: (§3)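 Broth microdilution in brain–heart infusion broth with 0.066 g/L tetrazolium chloride. Serial twofold dilutions from 200 to 0.0008 µg/mL. Inoculum: 1 µL of a 1:10 dilution of an 18 h, 37 °C culture. Incubated 16 h at 37 °C; growth read as red precipitate. MIC taken from triplicate trays per compound per organism.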

[3] = tested on: Escherichia coli; assay: In vitro Minimum inhibitory concentration against Escherichia coli ATCC 25922; type: functional
Method in brief: (§4)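 Twofold broth microdilution from 200 to 0.0008 µg/mL in brain–heart infusion broth with 0.066 g/L tetrazolium chloride. Inoculum was 1 µL of a 1:10 dilution of an 18 h, 37 °C culture. Plates incubated 16 h at 37 °C, with growth read as red precipitate. Triplicate trays per compound per organism.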

[4] = Effective inhibition concentration for reduction of propionic acid production to less than 95% of control; type: functional
Method in brief: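 Rumen fluid from a fistulated bovine, strained and mixed 1:1 with CO2-saturated buffer with moderate substrate at normal intraruminal pH (volatile fatty acid model). Retest dilutions from 0.5 mg/mL stock down to 0.004 mg/mL, triplicate tubes, 9 h. Stopped with 25% metaphosphoric acid, centrifuged, propionate measured by GC-FID. Value is the minimum concentration giving propionate below 95% of control.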

[5] = tested on: Streptococcus pyogenes; assay: In vitro Minimum inhibitory concentration against Streptococcus pyogenes ATCC 8668; type: functional; method in brief: as §4
[6] = tested on: Enterococcus faecium; assay: In vitro Minimum inhibitory concentration against Streptococcus faecium ATCC 8043-2; type: functional; method in brief: as §4
[7] = Effective inhibition concentration for reduction of lactic acid production to less than 10% of control; type: functional
Method in brief: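 Bovine rumen fluid from a fistulated animal, strained through cheesecloth, mixed 1:1 with CO2-saturated buffer (glucose 27 g/L, trypticase 1.50 g/L, Na2HPO4 4.26 g/L). Compounds retested from 0.5 mg/mL stock serially diluted to 0.004 mg/mL, duplicate tubes, 5.5 h at 39 °C. Stopped with 25% metaphosphoric acid, centrifuged, l(+)-lactate measured enzymatically. Value is the minimum concentration giving lactate below 10% of no-compound control.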

[8] = Lipophilicity estimated on reversed phase TLC; type: physicochemical; conditions: silicone oil-coated silica gel plates, 30% MeOH in pH 7.0 buffer
Method in brief: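 Reversed-phase TLC on silica gel G plates dipped in 20 vol % silicone oil in hexane and dried. Mobile phase 30 vol % MeOH in pH 7.0 buffer. ΔR_M measured against a reference compound run on every plate, averaged over 2–6 plates.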

[9] = Percent inhibition of lactic acid production by the compound at 5 p.p.m.; type: functional; set-up: scale not given: the % may be the effect or the level left; method in brief: as §1
[10] = tested on: Staphylococcus aureus; assay: In vitro Minimum inhibitory concentration against Staphylococcus aureus ATCC 6538P (penicillin G sensitive); type: functional; method in brief: as §4
[11] = Percent inhibition of lactic acid production by the compound at 0.5 p.p.m.; type: functional; set-up: scale not given: the % may be the effect or the level left; method in brief: as §1
[12] = tested on: Staphylococcus aureus; assay: as §2; type: functional, staphylococcus pureus; method in brief: as §3

Delta RM [8] | Structure (SMILES) | Control [1] | MIC [2] | MIC [3] | Dose [4] | MIC [5] | MIC [6] | Concentration [7] | Control [9] | MIC [10] | Control [11] | MIC [12]
-0.45 | COc1cc(/C=C/NC(=O)NC2C(=O)N3C2SC(C)(C)[C@@H]3C(=O)[O-])cc(OC)c1OC.[Na+] (some centres not stated) | 8% |  |  |  |  |  |  | 2% |  | 105% | 
 | CCOC(=O)c1ccc(NC(=O)NC2C(=O)N3C2SC(C)(C)[C@@H]3C(=O)O)cc1 (some centres not stated) | 3% |  |  |  |  |  |  | 95% |  | 101% | 
0.69 | CC1(C)SC2C(NC(=O)N/C=C/c3cccc(Br)c3)C(=O)N2[C@H]1C(=O)[O-].[Na+] (some centres not stated) | 3% |  |  |  |  |  |  | 0% |  | 142% | 
0.5 | Cc1ccc(/C=C/NC(=O)NC2C(=O)N3C2SC(C)(C)[C@@H]3C(=O)[O-])cc1.[Na+] (some centres not stated) | 2% |  |  | > 10 µg/mL |  |  | 0.31 µg/mL | 2% |  | 0% | 
-0.01 | CC1(C)SC2C(NC(=O)Nc3ccc(Cl)cc3)C(=O)N2[C@H]1C(=O)[O-].[Na+] (some centres not stated) | 2% |  |  |  |  |  |  | 112% |  | 102% | 
0.43 | CCOc1ccc(/C=C/NC(=O)NC2C(=O)N3C2SC(C)(C)[C@@H]3C(=O)[O-])cc1.[Na+] (some centres not stated) | 1% |  |  | > 10 µg/mL |  |  | 0.31 µg/mL | 1% |  | 0% | 
0.3 | C/C(=C\NC(=O)NC1C(=O)N2C1SC(C)(C)[C@@H]2C(=O)[O-])c1ccccc1.[Na+] (some centres not stated) | 0% |  |  |  |  |  |  | 5% |  | 87% | 
-0.62 | CC1(C)SC2C(NC(=O)NC3CCCCC3)C(=O)N2[C@H]1C(=O)[O-].[Na+] (some centres not stated) | 2% |  |  |  |  |  |  | 0% |  | 99% | 
-0.26 | CC1(C)SC2C(NC(=O)N/C=C/c3ccco3)C(=O)N2[C@H]1C(=O)[O-].[Na+] (some centres not stated) | 3% |  |  |  |  |  |  | 89% |  | 101% | 
-0.2 | CC1(C)SC2C(NC(=O)N/C=C/c3cccs3)C(=O)N2[C@H]1C(=O)[O-].[Na+] (some centres not stated) | 0% |  |  |  |  |  |  | 52% |  | 102% | 
 | CC(C)(C)c1ccc(/C=C/NC(=O)NC2C(=O)N3C2SC(C)(C)[C@@H]3C(=O)O)cc1 (some centres not stated) | 0% |  |  | > 10 µg/mL |  |  | 0.16 µg/mL | 0% |  | 0% | 
0.66 | CC1(C)SC2C(NC(=O)N/C=C/c3cccc4ccccc34)C(=O)N2[C@H]1C(=O)[O-].[Na+] (some centres not stated) | 3% |  |  |  |  |  |  | 0% |  | 111% | 
-2 | CC(C)NC(=O)NC1C(=O)N2C1SC(C)(C)[C@@H]2C(=O)[O-].[Na+] (some centres not stated) | 7% |  |  |  |  |  |  | 119% |  | 108% | 
 | CC1(C)S[C@@H]2[C@H](NC(=O)Cc3ccccc3)C(=O)N2[C@H]1C(=O)O [PENICILLIN G] |  |  | 25 µg/mL (≈ 74.8 µM) |  | 0.01 µg/mL (≈ 0.0299 µM) | 0.4 µg/mL (≈ 1.2 µM) |  |  | 0.05 µg/mL (≈ 0.15 µM) |  | 50 µg/mL (≈ 150 µM)
-0.29 | CC1(C)SC2C(NC(=O)NC3CC3c3ccccc3)C(=O)N2[C@H]1C(=O)[O-].[Na+] (some centres not stated) | 8% |  |  |  |  |  |  | 4% |  | 104% | 
-0.75 | CC1(C)SC2C(NC(=O)Nc3ccccc3)C(=O)N2[C@H]1C(=O)[O-].[Na+] (some centres not stated) | 3% |  |  |  |  |  |  | 110% |  | 96% | 
1.44 | CC1(C)SC2C(NC(=O)N/C=C/c3ccc(Cl)c(Cl)c3)C(=O)N2[C@H]1C(=O)[O-].[Na+] (some centres not stated) | 1% |  |  |  |  |  |  | 106% |  | 107% | 

Structure (SMILES) | Delta RM [8] | Control [1] | MIC [2] | MIC [3] | Dose [4] | MIC [5] | MIC [6] | Concentration [7] | Control [9] | MIC [10] | Control [11] | MIC [12]
CC1(C)SC2C(NC(=O)NCc3ccc4ccccc4c3)C(=O)N2[C@H]1C(=O)[O-].[Na+] (some centres not stated) | 0 | 9% | 50 µg/mL | > 200 µg/mL | 5 µg/mL | 0.05 µg/mL | 3.12 µg/mL | 0.08 µg/mL | 4% | 0.05 µg/mL | 4% | 
CC1(C)SC2C(NC(=O)N/C=C/c3ccc(Cl)cc3)C(=O)N2[C@H]1C(=O)[O-].[Na+] (some centres not stated) | 0.58 | 10% |  | > 200 µg/mL | > 10 µg/mL | 3.12 µg/mL | > 200 µg/mL | 1.25 µg/mL | 2% | 6.25 µg/mL | 0% | 50 µg/mL
CC1(C)SC2C(NC(=O)N/C=C/c3ccc4ccccc4c3)C(=O)N2[C@H]1C(=O)[O-].[Na+] (some centres not stated) | 1.05 | 8% |  | > 200 µg/mL | > 10 µg/mL | 3.12 µg/mL | 200 µg/mL | 0.31 µg/mL | 2% | 3.12 µg/mL | 1% | 100 µg/mL
CC1(C)SC2C(NC(=O)N/C=C/C3CCCCC3)C(=O)N2[C@H]1C(=O)[O-].[Na+] (some centres not stated) | 0.77 | 2% |  | > 200 µg/mL | 2.5 µg/mL | 0.2 µg/mL | 50 µg/mL | 0.31 µg/mL | 2% | 0.4 µg/mL | 0% | 50 µg/mL
CC1(C)SC2C(NC(=O)NCCc3ccc4ccccc4c3)C(=O)N2[C@H]1C(=O)[O-].[Na+] (some centres not stated) | 0.89 | 9% |  | > 200 µg/mL | > 10 µg/mL | 0.05 µg/mL | 6.25 µg/mL | 0.31 µg/mL | 7% | 0.1 µg/mL | 2% | 25 µg/mL
CC(C)(C)c1ccc(/C=C/NC(=O)NC2C(=O)N3C2SC(C)(C)[C@@H]3C(=O)O)cc1.CCN(CC)CC (some centres not stated) | 1.31 |  |  |  |  |  |  |  |  |  |  | 
CC1(C)SC2C(NC(=O)NCCc3ccccc3)C(=O)N2[C@H]1C(=O)[O-].[Na+] (some centres not stated) | -0.6 | 9% | 50 µg/mL | 100 µg/mL | 5 µg/mL | 0.1 µg/mL | 3.12 µg/mL | 0.31 µg/mL | 6% | 0.1 µg/mL | 4% | 
CC1(C)SC2C(NC(=O)N/C=C/c3ccc4c(c3)OCO4)C(=O)N2[C@H]1C(=O)[O-].[Na+] (some centres not stated) | -0.06 | 4% |  | 100 µg/mL | > 10 µg/mL | 1.6 µg/mL | 200 µg/mL | 0.16 µg/mL | 0% | 6.25 µg/mL | 0% | 50 µg/mL
CC(C)(C)c1ccc(/C=C/NC(=O)NC2C(=O)N3C2SC(C)(C)[C@@H]3C(=O)[O-])cc1.[Na+] (some centres not stated) | 1.31 |  |  | > 200 µg/mL |  | 1.6 µg/mL | > 200 µg/mL |  |  | 3.12 µg/mL |  | 100 µg/mL
